From ChEMBL document CHEMBL1124009 (J Med Chem, 1988)

Key:
[1] = biological target: Opioid receptors; mu & delta (Rattus norvegicus) (UniProt P33533+P33535); assay: Ratio of selective binding affinity of mu receptor to that of delta opioid receptor; format: protein assay
[2] = Ratio of selective binding affinity of mu receptor to that of somatostatin receptor
[3] = biological target: Delta-type opioid receptor (Rattus norvegicus, UniProt P33533); assay: Binding affinity in competition with [3H]- DPDPE in Opioid receptor delta 1 binding to rat brain membrane
Summary of the method: (§1)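 Brains (minus cerebellum) of male Sprague–Dawley rats (200–250 g) were homogenized, preincubated 30 min at 25 °C and centrifuged twice at 43000g. Homogenate at 0.5% final was incubated with 0.5 nM [3H]CTOP (μ) or 1.0 nM [3H]DPDPE (δ) in 50 mM Tris-HCl pH 7.4 with 5 mM MgCl2, BSA 1 mg/mL and 100 μM PMSF, 120 min at 25 °C, in duplicate. Nonspecific binding was taken with 1 μM naloxone; bound label was filtered and scintillation counted; curves were fit by nonlinear least squares.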

Mu-type opioid receptor = Mu-type opioid receptor (Rattus norvegicus, UniProt P33535); assay: Binding affinity in competition with [3H]- CTOP in Opioid receptor mu 1 binding to rat brain membrane; summary of the method: as §1
Somatostatin receptor = assay: Binding affinity in competition with [125I]- CGP-23996 in somatostatin receptor binding to rat brain membrane
Summary of the method: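 Rat whole-brain membranes (adult male Sprague–Dawley) at 1.0% final tissue were incubated with 0.2 nM [125I]CGP 23,996 and analogues at 100–0.3 μM. Buffer was 50 mM Tris pH 7.4 with 2.0 mg/mL BSA, 20 μg/mL bacitracin and 5 mM MgCl2. Incubation ran 1 h at 37 °C and ended by rapid filtration through BSA-soaked GF/B filters.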

Chain of Mu-type opioid receptor (P33535 whole entry): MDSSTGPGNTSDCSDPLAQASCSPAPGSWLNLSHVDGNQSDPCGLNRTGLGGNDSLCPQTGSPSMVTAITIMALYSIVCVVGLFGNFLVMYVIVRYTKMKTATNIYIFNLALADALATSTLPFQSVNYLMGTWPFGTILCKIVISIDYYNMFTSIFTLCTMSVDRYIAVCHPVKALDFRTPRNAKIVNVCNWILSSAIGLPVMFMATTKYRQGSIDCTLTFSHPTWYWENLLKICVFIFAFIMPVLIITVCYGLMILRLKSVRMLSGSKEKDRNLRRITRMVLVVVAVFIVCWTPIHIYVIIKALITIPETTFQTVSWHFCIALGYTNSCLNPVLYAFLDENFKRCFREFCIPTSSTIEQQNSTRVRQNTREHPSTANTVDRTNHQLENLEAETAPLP
Chain of Opioid receptors; mu & delta (Rattus norvegicus) (P33533 whole entry, looked up): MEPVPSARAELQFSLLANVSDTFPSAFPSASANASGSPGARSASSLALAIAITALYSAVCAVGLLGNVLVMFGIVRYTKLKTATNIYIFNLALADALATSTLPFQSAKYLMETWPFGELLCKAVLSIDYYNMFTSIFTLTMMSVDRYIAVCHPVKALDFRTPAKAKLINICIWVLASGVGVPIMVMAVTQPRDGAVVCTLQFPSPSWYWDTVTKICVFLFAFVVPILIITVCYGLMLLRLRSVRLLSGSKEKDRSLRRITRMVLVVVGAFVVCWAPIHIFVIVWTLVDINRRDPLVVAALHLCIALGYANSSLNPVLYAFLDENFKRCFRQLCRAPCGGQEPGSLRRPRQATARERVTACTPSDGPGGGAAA
Chain of Opioid receptors; mu & delta (Rattus norvegicus) (P33535 whole entry, looked up): as the sequence (P33535 whole entry) above
Chain of Delta-type opioid receptor (P33533 whole entry): as the sequence (P33533 whole entry, looked up) above

| SMILES | IC50 [3] [µM] | IC50 (Mu-type opioid receptor) [nM] | IC50 (Somatostatin receptor) [µM] | further results |
| --- | --- | --- | --- | --- |
| CN[C@H](Cc1ccccc1)C(=O)N[C@H]1CSSC(C)(C)[C@@H](C(=O)N[C@H](C(N)=O)[C@@H](C)O)NC(=O)[C@H]([C@@H](C)O)NC(=O)[C@H](CCCN)NC(=O)C(Cc2c[nH]c3ccccc23)NC(=O)[C@H](Cc2ccc(O)cc2)NC1=O (stereo in doubt) [listing 1 of 3 here] |  |  |  | Ratio [1]: > 35; Ratio [2]: 28 |
| C[C@@H](O)[C@@H]1NC(=O)[C@H](CCCCN)NC(=O)C(Cc2c[nH]c3ccccc23)NC(=O)[C@H](Cc2ccc(O)cc2)NC(=O)[C@@H](NC(=O)[C@H](N)Cc2ccccc2)CSSC(C)(C)[C@@H](C(N)=O)NC1=O (stereo in doubt) [listing 1 of 2 here] | > 10 | 115 |  |  |
| C[C@@H](O)[C@@H]1NC(=O)[C@H](CCCCN)NC(=O)C(Cc2c[nH]c3ccccc23)NC(=O)[C@H](Cc2ccc(O)cc2)NC(=O)[C@@H](NC(=O)[C@H](N)Cc2ccccc2)CSSC(C)(C)[C@@H](C(=O)N[C@@H](CC(N)=O)C(N)=O)NC1=O (stereo in doubt) [listing 1 of 2 here] | > 10 | 130 |  |  |
| C[C@@H](O)[C@H](NC(=O)[C@H]1NC(=O)[C@H]([C@@H](C)O)NC(=O)[C@H](CCCN)NC(=O)[C@@H](Cc2c[nH]c3ccccc23)NC(=O)[C@H](Cc2ccc(O)cc2)NC(=O)[C@@H](NC(=O)[C@H](N)Cc2ccccc2)CSSC1(C)C)C(N)=O | 5.6 |  |  |  |
| C[C@@H](O)[C@H](NC(=O)[C@@H]1NC(=O)[C@H](CCCCN)NC(=O)C(Cc2c[nH]c3ccccc23)NC(=O)[C@H](Cc2ccc(O)cc2)NC(=O)[C@@H](NC(=O)[C@@H](N)Cc2ccccc2)CSSC1(C)C)C(N)=O (stereo in doubt) [listing 1 of 2 here] | > 10 |  |  |  |
| C[C@@H](O)[C@@H]1NC(=O)[C@H](CCCCN)NC(=O)C(Cc2c[nH]c3ccccc23)NC(=O)[C@H](Cc2ccc(O)cc2)NC(=O)[C@@H](NC(=O)[C@H](N)Cc2ccccc2)CSSC(C)(C)[C@@H](C(=O)N[C@@H](CC(=O)O)C(N)=O)NC1=O (stereo in doubt) [listing 1 of 3 here] |  |  | 8.3 |  |
| C[C@@H](O)[C@H](NC(=O)[C@H]1NC(=O)[C@H](CCCCN)NC(=O)C(Cc2c[nH]c3ccccc23)NC(=O)[C@@H](Cc2ccc(O)cc2)NC(=O)[C@@H](NC(=O)[C@H]2Cc3ccccc3CN2)CSSC1(C)C)C(N)=O (stereo in doubt) [listing 1 of 2 here] |  |  | 13.61 |  |
| C[C@@H](O)[C@@H]1NC(=O)[C@H](CCCCN)NC(=O)C(Cc2c[nH]c3ccccc23)NC(=O)[C@H](Cc2ccc(O)cc2)NC(=O)[C@@H](NC(=O)[C@H]2Cc3ccccc3CN2)CSSC(C)(C)[C@@H](C(=O)N[C@@H](CO)C(N)=O)NC1=O (stereo in doubt) [listing 1 of 3 here] |  |  |  | Ratio [1]: 491; Ratio [2]: 192 |
| C[C@@H](O)[C@H](NC(=O)[C@H]1NC(=O)[C@H]([C@@H](C)O)NC(=O)[C@H](CCCN=C(N)N)NC(=O)[C@@H](Cc2c[nH]c3ccccc23)NC(=O)[C@H](Cc2ccc(O)cc2)NC(=O)[C@@H](NC(=O)[C@H](N)Cc2ccccc2)CSSC1(C)C)C(N)=O | 5.31 | 2.1 |  |  |
| C[C@@H](O)[C@@H]1NC(=O)[C@H](CCCCN)NC(=O)C(Cc2c[nH]c3ccccc23)NC(=O)[C@H](Cc2ccc(O)cc2)NC(=O)[C@@H](NC(=O)[C@H](N)Cc2ccccc2)CSSC(C)(C)[C@@H](C(=O)N[C@@H](CO)C(N)=O)NC1=O (stereo in doubt) |  |  | 1.888 |  |
| C[C@@H](O)[C@@H]1NC(=O)[C@H](CCCN)NC(=O)C(Cc2c[nH]c3ccccc23)NC(=O)[C@H](Cc2ccc(O)cc2)NC(=O)[C@@H](NC(=O)[C@H](N)Cc2ccccc2)CSSC(C)(C)[C@@H](C(N)=O)NC1=O (stereo in doubt) [listing 1 of 2 here] |  |  | 47.273 |  |
| C[C@@H](O)[C@H](NC(=O)[C@H]1NC(=O)[C@H](CC(N)=O)NC(=O)[C@H](Cc2ccc(O)cc2)NC(=O)[C@@H](NC(=O)[C@H](N)Cc2ccccc2)CSSC1(C)C)C(N)=O | > 10 |  |  |  |
| C[C@@H](O)[C@@H]1NC(=O)[C@H](CCCCN)NC(=O)C(Cc2c[nH]c3ccccc23)NC(=O)[C@H](Cc2ccc(O)cc2)NC(=O)[C@@H](NC(=O)[C@H](N)Cc2ccccc2)CSSC(C)(C)[C@@H](C(=O)N[C@@H](CC(N)=O)C(N)=O)NC1=O (stereo in doubt) [listing 2 of 2 here] |  |  | 1.801 |  |
| C[C@@H](O)[C@@H]1NC(=O)[C@H](CCCCN)NC(=O)C(Cc2c[nH]c3ccccc23)NC(=O)[C@H](Cc2ccc(O)cc2)NC(=O)[C@@H](NC(=O)[C@H](N)Cc2ccccc2)CSSC(C)(C)[C@@H](C(=O)N[C@@H](CC(=O)O)C(N)=O)NC1=O (stereo in doubt) [listing 2 of 3 here] |  |  |  | Ratio [1]: > 2.9; Ratio [2]: 2.4 |
| C[C@@H](O)[C@H](NC(=O)[C@H]1NC(=O)[C@H]([C@@H](C)O)NC(=O)[C@H](CCCN)NC(=O)C(Cc2c[nH]c3ccccc23)NC(=O)[C@@H](Cc2ccc(O)cc2)NC(=O)[C@@H](NC(=O)[C@H]2Cc3ccccc3CN2C(=O)CN)CSSC1(C)C)C(N)=O (stereo in doubt) [listing 1 of 2 here] |  |  | 19.408 |  |
| C[C@@H](O)[C@H](NC(=O)[C@@H]1NC(=O)[C@H](CCCCN)NC(=O)C(Cc2c[nH]c3ccccc23)NC(=O)[C@H](Cc2ccc(O)cc2)NC(=O)[C@@H](NC(=O)[C@@H](N)Cc2ccccc2)CSSC1(C)C)C(N)=O (stereo in doubt) [listing 2 of 2 here] |  |  | 6.103 |  |
| C[C@@H](O)[C@H](NC(=O)[C@H]1NC(=O)[C@H]([C@@H](C)O)NC(=O)[C@H](CCCCN)NC(=O)C(Cc2c[nH]c3ccccc23)NC(=O)[C@H](Cc2ccc(O)cc2)NC(=O)[C@@H](NC(=O)C(N)Cc2c[nH]c3ccccc23)CSSC1(C)C)C(N)=O (stereo in doubt) [listing 1 of 2 here] | > 10 | 6.3 |  |  |
| CN[C@H](Cc1ccccc1)C(=O)N[C@H]1CSSC(C)(C)[C@@H](C(=O)N[C@H](C(N)=O)[C@@H](C)O)NC(=O)[C@H]([C@@H](C)O)NC(=O)[C@H](CCCN)NC(=O)C(Cc2c[nH]c3ccccc23)NC(=O)[C@H](Cc2ccc(O)cc2)NC1=O (stereo in doubt) [listing 2 of 3 here] | > 10 | 284 |  |  |
| C[C@@H](O)[C@H](NC(=O)[C@H]1NC(=O)[C@H]([C@@H](C)O)NC(=O)[C@H](CCCCN)NC(=O)C(Cc2c[nH]c3ccccc23)NC(=O)[C@H](Cc2ccc(O)cc2)NC(=O)[C@@H](NC(=O)C(N)Cc2c[nH]c3ccccc23)CSSC1(C)C)C(N)=O (stereo in doubt) [listing 2 of 2 here] |  |  | 1.599 |  |
| C[C@@H](O)[C@H](NC(=O)[C@@H]1NC(=O)[C@H]([C@@H](C)O)NC(=O)[C@@H](Cc2c[nH]c3ccccc23)NC(=O)[C@H](Cc2ccc(O)cc2)NC(=O)[C@@H](NC(=O)[C@H](N)Cc2ccccc2)CSSC1(C)C)C(N)=O | 7.82 | 10000 |  |  |
| C[C@@H](O)[C@H](NC(=O)[C@H]1NC(=O)[C@H](CC(N)=O)NC(=O)[C@H](Cc2ccccc2)NC(=O)[C@@H](NC(=O)[C@H](N)Cc2ccc(O)cc2)CSSC1(C)C)C(N)=O | ≥ 10 | 7470 |  |  |
| C[C@@H](O)[C@@H]1NC(=O)[C@H](CCCCN)NC(=O)C(Cc2c[nH]c3ccccc23)NC(=O)[C@H](Cc2ccc(O)cc2)NC(=O)[C@@H](NC(=O)[C@H](N)Cc2ccccc2)CSSC(C)(C)[C@@H](C(=O)N[C@@H](CC(=O)O)C(N)=O)NC1=O (stereo in doubt) [listing 3 of 3 here] | > 10 | 3470 |  |  |
| C[C@@H](O)[C@H](NC(=O)[C@H]1NC(=O)[C@H]([C@@H](C)O)NC(=O)[C@H](CCCCN)NC(=O)C(Cc2c[nH]c3ccccc23)NC(=O)[C@@H](Cc2ccc(O)cc2)NC(=O)[C@@H](NC(=O)[C@H]2Cc3ccccc3CN2)CSSC1(C)C)C(N)=O (stereo in doubt) |  |  | 0.949 |  |
| C[C@@H](O)[C@@H]1NC(=O)[C@H](CCCN)NC(=O)C(Cc2c[nH]c3ccccc23)NC(=O)[C@H](Cc2ccc(O)cc2)NC(=O)[C@@H](NC(=O)[C@H](N)Cc2ccccc2)CSSC(C)(C)[C@@H](C(N)=O)NC1=O (stereo in doubt) [listing 2 of 2 here] | > 10 | 187 |  |  |
| CN[C@H](Cc1ccccc1)C(=O)N[C@H]1CSSC(C)(C)[C@@H](C(=O)N[C@H](C(N)=O)[C@@H](C)O)NC(=O)[C@H]([C@@H](C)O)NC(=O)[C@H](CCCN)NC(=O)C(Cc2c[nH]c3ccccc23)NC(=O)[C@H](Cc2ccc(O)cc2)NC1=O (stereo in doubt) [listing 3 of 3 here] |  |  | 8.054 |  |
| C[C@@H](O)[C@@H]1NC(=O)[C@H](CCCCN)NC(=O)C(Cc2c[nH]c3ccccc23)NC(=O)[C@H](Cc2ccc(O)cc2)NC(=O)[C@@H](NC(=O)[C@H](N)Cc2ccccc2)CSSC(C)(C)[C@@H](C(N)=O)NC1=O (stereo in doubt) [listing 2 of 2 here] |  |  | 1.942 |  |
| C[C@@H](O)[C@@H]1NC(=O)[C@H](CCCCN)NC(=O)C(Cc2c[nH]c3ccccc23)NC(=O)[C@H](Cc2ccc(O)cc2)NC(=O)[C@@H](NC(=O)[C@H]2Cc3ccccc3CN2)CSSC(C)(C)[C@@H](C(=O)N[C@@H](CO)C(N)=O)NC1=O (stereo in doubt) [listing 2 of 3 here] |  |  | 1.499 |  |
| C[C@@H](O)[C@H](NC(=O)[C@H]1NC(=O)[C@H]([C@@H](C)O)NC(=O)[C@H](CCCN)NC(=O)C(Cc2c[nH]c3ccccc23)NC(=O)[C@@H](Cc2ccc(O)cc2)NC(=O)[C@@H](NC(=O)[C@H]2Cc3ccccc3CN2C(=O)CN)CSSC1(C)C)C(N)=O (stereo in doubt) [listing 2 of 2 here] | 5.35 | 278 |  |  |
| C[C@@H](O)[C@H](NC(=O)[C@H]1NC(=O)[C@H](CCCCN)NC(=O)C(Cc2c[nH]c3ccccc23)NC(=O)[C@@H](Cc2ccc(O)cc2)NC(=O)[C@@H](NC(=O)[C@H]2Cc3ccccc3CN2)CSSC1(C)C)C(N)=O (stereo in doubt) [listing 2 of 2 here] | > 10 | 9410 |  |  |
| C[C@@H](O)[C@@H]1NC(=O)[C@H](CCCCN)NC(=O)C(Cc2c[nH]c3ccccc23)NC(=O)[C@H](Cc2ccc(O)cc2)NC(=O)[C@@H](NC(=O)[C@H]2Cc3ccccc3CN2)CSSC(C)(C)[C@@H](C(=O)N[C@@H](CO)C(N)=O)NC1=O (stereo in doubt) [listing 3 of 3 here] | 3.83 | 7.8 |  |  |
